The nature of assay [1]: Antioxidant activity assessed as superoxide-scavenging activity by nitrite method. The format is functional.
Assay [2] has as its target Xanthine dehydrogenase/oxidase (Homo sapiens, UniProt P47989). As to the kind of experiment: Inhibition of xanthine oxidase assessed as decrease in uric acid production by spectrophotometry. In outline:
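Flavonoid at various concentrations with 50 µM xanthine, 0.2 mM hydroxylamine and 0.1 mM EDTA. Stopped with HCl, then uric acid read as absorbance at 290 nm against an enzyme-free blank. IC50 by linear regression.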

Assay [3] can be described thus: Prooxidant effect assessed as superoxide production by nitrite method. Type of assay: functional. The essentials: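 Xanthine oxidase (6.25 mU/mL, in 200 mM phosphate buffer pH 7.50) generated superoxide from 50 µM xanthine with 0.2 mM hydroxylamine and 0.1 mM EDTA, plus flavonoid at various concentrations. Incubated 30 min at 37 °C. Superoxide read by the nitrite method: stood 30 min at room temperature, then absorbance at 550 nm. Levels compared with control experiments; IC50 from linear regression.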

Active and inactive are the calls of the source. The calls are words filed in the database; no cut-off is given here.

Drawing on ChEMBL document CHEMBL1158850, “Structure-activity relationship and classification of flavonoids as inhibitors of xanthine oxidase and superoxide scavengers” (J Nat Prod, 1998), this text covers IC50 and Activity for 30 compounds.

A word on the IC50: it is the concentration needed to halve the response being measured.

Chain of Xanthine dehydrogenase/oxidase (P47989 whole entry): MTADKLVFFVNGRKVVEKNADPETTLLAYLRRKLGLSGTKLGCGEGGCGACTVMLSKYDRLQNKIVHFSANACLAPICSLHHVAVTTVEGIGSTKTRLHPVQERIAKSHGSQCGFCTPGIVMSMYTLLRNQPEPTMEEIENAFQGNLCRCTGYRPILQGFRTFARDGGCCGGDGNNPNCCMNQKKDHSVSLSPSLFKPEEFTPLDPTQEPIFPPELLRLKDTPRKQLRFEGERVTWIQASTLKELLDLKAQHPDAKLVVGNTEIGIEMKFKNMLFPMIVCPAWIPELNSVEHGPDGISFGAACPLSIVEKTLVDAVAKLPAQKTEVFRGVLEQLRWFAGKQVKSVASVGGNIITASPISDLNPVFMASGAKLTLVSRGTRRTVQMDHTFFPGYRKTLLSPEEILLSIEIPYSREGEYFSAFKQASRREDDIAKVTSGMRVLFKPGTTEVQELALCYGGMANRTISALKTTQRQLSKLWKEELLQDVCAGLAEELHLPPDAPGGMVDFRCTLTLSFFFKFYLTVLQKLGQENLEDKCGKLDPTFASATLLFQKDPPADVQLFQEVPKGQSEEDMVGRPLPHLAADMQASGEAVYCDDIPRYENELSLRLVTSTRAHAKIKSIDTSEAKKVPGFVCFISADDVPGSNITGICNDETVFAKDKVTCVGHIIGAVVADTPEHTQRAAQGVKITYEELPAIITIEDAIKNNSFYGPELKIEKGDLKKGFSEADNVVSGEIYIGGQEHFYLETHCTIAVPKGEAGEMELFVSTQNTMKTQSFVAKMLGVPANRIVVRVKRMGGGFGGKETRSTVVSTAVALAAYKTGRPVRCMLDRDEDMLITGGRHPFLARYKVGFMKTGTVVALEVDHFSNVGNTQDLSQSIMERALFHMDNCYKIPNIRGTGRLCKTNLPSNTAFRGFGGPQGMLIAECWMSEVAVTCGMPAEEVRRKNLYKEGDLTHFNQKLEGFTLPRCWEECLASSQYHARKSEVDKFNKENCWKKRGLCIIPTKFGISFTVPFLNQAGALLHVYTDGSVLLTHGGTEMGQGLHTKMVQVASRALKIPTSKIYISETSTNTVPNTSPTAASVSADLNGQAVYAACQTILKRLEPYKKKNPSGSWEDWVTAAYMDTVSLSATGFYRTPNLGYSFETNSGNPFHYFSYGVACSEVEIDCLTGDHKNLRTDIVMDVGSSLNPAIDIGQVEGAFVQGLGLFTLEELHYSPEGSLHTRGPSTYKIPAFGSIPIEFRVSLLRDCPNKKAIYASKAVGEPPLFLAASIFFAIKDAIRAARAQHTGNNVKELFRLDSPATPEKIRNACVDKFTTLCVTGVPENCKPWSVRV

With `O=C1c2c(O)cc(O)cc2OC(c2ccc(O)c(O)c2)C1O` (racemic) [TAXIFOLIN], the IC50 in assay [1] came to 1730 nM. Regarding `O=C1CC(c2ccc(O)cc2)Oc2ccccc21` (configuration not stated) [4'-HYDROXY-FLAVANONE], the IC50 is over 30000 nM in assay [2] and over 18000 nM in assay [1].

For `O=c1cc(-c2ccccc2)oc2cc(O)ccc12` [7-HYDROXYFLAVONE], the IC50 was 38000 nM in assay [2] and over 100000 nM in assay [1]. Moreover, the outcome in assay [3] was Active. Regarding `Oc1cc(O)c2c(c1)O[C@H](c1ccc(O)c(O)c1)[C@H](O)C2` [(-)-EPICATECHIN], the figures for the IC50 in assay [2] and in assay [1] were over 100000 nM and 1590 nM, respectively. For the compound `Oc1ncnc2[nH]ncc12` [ALLOPURINOL], in assay [1], the IC50 was 230 nM. As to `O=c1cc(-c2ccc(O)cc2)oc2cc(O)cc(O)c12` [APIGENIN], the results for the IC50 in assay [2] and in assay [1] were 700 nM and 1330 nM, respectively. Taken in the same sequence, the figures for `O=c1cc(-c2ccccc2)oc2cc(O)c(O)c(O)c12` [BAICALEIN] were 2790 nM and 2720 nM. With `O=c1cc(-c2ccccc2)oc2cc(O)cc(O)c12` [CHRYSIN], the IC50 in assay [2] turned out to be 840 nM; in assay [1], 1870 nM.

Turning to `COc1cc(-c2cc(=O)c3c(O)cc(O[C@@H]4O[C@H](CO)[C@@H](O)[C@H](O)[C@H]4O[C@@H]4O[C@@H](C)[C@H](O)[C@@H](O)[C@H]4O)cc3o2)ccc1O` [CHRYSOERIOL-7-O-NEOHESPERIDOSIDE], the IC50 in assay [2] and in assay [1] was over 100000 nM in each case. `Oc1cc(O)c2c(c1)O[C@H](c1ccc(O)c(O)c1)[C@@H](O)C2` [CIANIDANOL]: the IC50 in assay [2] is over 100000 nM; in assay [1], 1610 nM. On the same counts, the results for `COc1cc2oc(-c3ccc(O[C@@H]4O[C@H](CO)[C@@H](O)[C@H](O)[C@H]4O)cc3)cc(=O)c2c(O)c1OC` [CIRSIMARIN] are over 100000 nM and over 100000 nM. `Oc1cc(O)c2c(c1)O[C@H](c1cc(O)c(O)c(O)c1)[C@H](O)C2` [EPIGALLOCATECHIN]: the values for the IC50 in assay [2] and in assay [1] were over 100000 nM and 480 nM, respectively.

Take `O=c1c(O)c(-c2ccc(O)c(O)c2)oc2cc(O)ccc12` [FISETIN]: the IC50 stood at 4330 nM in assay [2] and 1840 nM in assay [1]. On the same counts, the results for `O=c1c(O)c(-c2ccccc2)oc2ccccc12` [FLAVONOL] are over 100000 nM and over 100000 nM. With `O=c1c(O)c(-c2ccccc2)oc2cc(O)cc(O)c12` [GALANGIN], the values for the half-inhibitory concentration (IC50) in assay [2] and in assay [1] were 1800 nM and 6740 nM, respectively. On the same counts, the results for `COc1cc(-c2oc3cc(O)cc(O)c3c(=O)c2O)ccc1O` [ISORHAMNETIN] are 2510 nM and 2750 nM. Regarding `O=c1c(O)c(-c2ccc(O)cc2)oc2cc(O)cc(O)c12` [KAEMPFEROL], the values for the IC50 in assay [2] and in assay [1] were 1060 nM and 840 nM, respectively. Take `C[C@@H]1O[C@@H](O[C@H]2[C@H](Oc3cc(O)c4c(=O)cc(-c5ccc(O)c(O)c5)oc4c3)O[C@H](CO)[C@@H](O)[C@@H]2O)[C@H](O)[C@H](O)[C@H]1O` [LONICERIN]: the IC50 in assay [2] was 11900 nM; in assay [1], 2370 nM. As for `O=c1cc(-c2ccc(O)c(O)c2)oc2cc(O)cc(O)c12` [LUTEOLIN], the IC50 in assay [2] turned out to be 550 nM; in assay [1], 1130 nM. On the same counts, the results for `O=c1c(O)c(-c2ccc(O)cc2O)oc2cc(O)cc(O)c12` [MORIN] are 10100 nM and 9100 nM. On the same counts, the results for `O=c1c(O)c(-c2cc(O)c(O)c(O)c2)oc2cc(O)cc(O)c12` [MYRICETIN] are 2380 nM and 330 nM. In the case of `O=C1C[C@@H](c2ccc(O)cc2)Oc2cc(O)cc(O)c21` [NARINGENIN], the 50% inhibitory concentration (IC50) in assay [2] and in assay [1] was over 50000 nM each time.

Regarding `C[C@@H]1O[C@@H](OC[C@H]2O[C@@H](Oc3c(-c4ccc(O)cc4)oc4cc(O)cc(O)c4c3=O)[C@H](O)[C@@H](O)[C@@H]2O)[C@H](O)[C@H](O)[C@H]1O` [NICOTIFLOROSIDE], the IC50 in assay [2] turned out to be 14800 nM; in assay [1], 3400 nM. Taken in the same sequence, the figures for `COc1ccc(-c2cc(=O)c3c(OC)c(OC)c(OC)c(OC)c3o2)cc1OC` [NOBILETIN] were over 100000 nM and over 100000 nM. Taken in the same sequence, the figures for `COc1cc(O)c2c(=O)c(O)c(-c3ccc(OC)c(O)c3)oc2c1` [OMBUINE] were 7700 nM and 2600 nM.

Regarding `O=c1c(O)c(-c2ccc(O)c(O)c2)oc2cc(O)cc(O)c12` [QUERCETIN], in assay [1], the IC50 is 1630 nM.

Turning to `C[C@@H]1O[C@@H](Oc2c(-c3ccc(O)c(O)c3)oc3cc(O)cc(O)c3c2=O)[C@H](O)[C@H](O)[C@H]1O` [QUERCITRIN], the IC50 in assay [2] is over 100000 nM; in assay [1], 8100 nM.

Consider `C[C@@H]1O[C@@H](OC[C@H]2O[C@@H](Oc3c(-c4ccc(O)c(O)c4)oc4cc(O)cc(O)c4c3=O)[C@H](O)[C@@H](O)[C@@H]2O)[C@H](O)[C@H](O)[C@H]1O` [RUTIN], for which the IC50 in assay [2] was determined as 52200 nM.

In the case of `COc1ccc(-c2cc(=O)c3c(OC)c(OC)c(OC)c(OC)c3o2)cc1` [TANGERETIN], the IC50 in assay [2] and in assay [1] was over 100000 nM in each case. On to `O=C(/C=C/c1ccc(O)cc1)OC[C@H]1O[C@@H](Oc2c(-c3ccc(O)cc3)oc3cc(O)cc(O)c3c2=O)[C@H](O)[C@@H](O)[C@@H]1O` [TILIROSIDE], for which the IC50 in assay [2] and in assay [1] was over 100000 nM each time.
